Results pooled from the literature.
Cell line: MDA-MB-231
Observed: cell growth or viability

SMILES	assay	conditions	IC50
C[C@H]1[C@H](C)CC[C@]2(C(=O)O)CC[C@]3(C)C(=CC[C@@H]4[C@@]5(C)CC[C@H](O)C(C)(C)[C@@H]5CC[C@]43C)[C@H]12	thymidine uptake	24 h	13.1 µM
Cc1ccc(S(=O)(=O)n2cc(/C=N/NC(=O)c3ccccc3C)c3ccccc32)cc1	MTT	48 h	27.2 µM
O=C1Nc2ccccc2/C1=N/N=C/c1cccc([N+](=O)[O-])c1	MTT	48 h	21.1 µg/mL
CC(C)(C)c1cnc(CSc2cnc(NC(=O)C3CCN(C(=O)CCCCCCCN4Cc5cc6c(cc5C4)C(=O)N(C4CCC(=O)NC4=O)C6=O)CC3)s2)o1 (stereo not drawn)	MTT		0.0796 µM
Cc1cc(NS(=O)(=O)c2ccc(NC(=O)/C(C#N)=C/c3ccc(N4CCOCC4)cc3)cc2)no1	MTT	48 h	83.3 µM
Cc1ccc(S(=O)(=O)n2cc(/C=N/NC(=O)Cc3ccc(F)cc3F)c3ccccc32)cc1	MTT	48 h	26.4 µM
C[C@H]1[C@H](C)CC[C@]2(C)CC[C@]3(C)C(=CC(=O)[C@@H]4[C@@]5(C)CC[C@@H](O)[C@](C)(C(=O)NCc6cn(-c7cccc(C(F)(F)F)c7)nn6)[C@@H]5CC[C@]43C)[C@H]12	MTT	24 h	70.4 µM
Cc1ccc(S(=O)(=O)n2cc(/C=N/NC(=O)c3ccc(Br)cc3)c3ccccc32)cc1	MTT	48 h	22.4 µM
CC(=O)N1CCC(Nc2cc(C(=O)NC[C@H](O)CN3CCc4ccccc4C3)ncn2)CC1	CCK-8	72 h	> 100 µM
Fc1ccc(NC(=S)N/N=C/c2cccc3cc4ccccc4nc23)cc1	MTT	48 h	> 50 µM
COc1ccc(C(=O)N/N=C/c2cn(S(=O)(=O)c3ccc(C)cc3)c3ccccc23)cc1	MTT	48 h	34.4 µM
CNC(=S)N/N=C/c1cccc2cc3ccccc3nc12	MTT	48 h	18.9 µM
COc1cccc(NC(=O)Nc2ccc(Oc3nc4ccccc4n4cnnc34)cc2)c1	MTT	24 h	21.7 µM
C=CCn1c(=O)c2cnc(Nc3ccc(N4CCN(C)CC4)cc3)nc2n1-c1ccc2c(n1)[C@@](O)(CC)CC2	ATP luminescence	72 h	0.627 µM
O=[N+]([O-])c1ccc(NC(=S)N/N=C/c2cccc3cc4ccccc4nc23)cc1	MTT	48 h	> 50 µM
Cc1cc(NS(=O)(=O)c2ccc(NC(=O)/C(C#N)=C/c3ccncc3)cc2)no1	MTT	48 h	116 µM
COc1ccc(NC(=S)N/N=C/c2cccc3cc4ccccc4nc23)cc1	MTT	48 h	> 50 µM
CC1CCC(C(C)C)C(OC2=C(Cl)C(=O)c3ccccc3C2=O)C1 (stereo not drawn)	MTT	24 h	5 µg/mL

SMILES	assay	conditions	IC50
CO[C@H]1[C@H](O[C@H]([C@H]2O[C@@H](n3ccc(=O)[nH]c3=O)[C@H](O)[C@@H]2O)[C@H](NCCCNC(=O)[C@@H](NC(=O)[C@@H](NC(=O)N[C@H](C(=O)O)C(C)C)[C@@H]2CCN=C(N)N2)[C@@H](O)C(C)C)C(=O)O)O[C@H](CN)[C@H]1O	WST-1		> 35 µM
Cc1ccc(S(=O)(=O)n2cc(/C=N/NC(=O)c3cccc(Cl)c3)c3ccccc32)cc1	MTT	48 h	25.1 µM
Cc1cc(NS(=O)(=O)c2ccc(NC(=O)/C(C#N)=C/c3ccc(N4CCCC4)cc3)cc2)no1	MTT	48 h	109 µM
Cc1ccc(S(=O)(=O)n2cc(/C=N/NC(=O)c3ccccc3)c3ccccc32)cc1	MTT	48 h	24.1 µM
C[C@H]1[C@H](C)CC[C@]2(C)CC[C@]3(C)C(=CC(=O)[C@@H]4[C@@]5(C)CC[C@@H](O)[C@](C)(C(=O)NCc6cn(-c7ccc(F)cc7)nn6)[C@@H]5CC[C@]43C)[C@H]12	MTT	24 h	71.4 µM
COc1ccccc1/C=N/N=C1\C(=O)Nc2ccccc21	MTT	48 h	26.3 µg/mL
COc1cc([C@@H]2c3cc4c(cc3[C@@H](O[C@@H]3O[C@@H]5CO[C@@H](C)O[C@H]5[C@H](O)[C@H]3O)[C@H]3COC(=O)[C@H]23)OCO4)cc(OC)c1O	ATP luminescence	48 h	2.15 µM
Cc1ccc(S(=O)(=O)n2cc(/C=N/NC(=O)c3ccc(C)c(F)c3)c3ccccc32)cc1	MTT	48 h	21.3 µM
COc1cccc2c1C(=O)c1c(O)c3c(c(O)c1C2=O)C[C@@](O)(C(=O)CO)C[C@@H]3O[C@H]1C[C@H](N)[C@H](O)[C@H](C)O1	MTT	24 h	7.19 µg/mL
O=C(Nc1ccc(Cl)cc1)Nc1ccc(Oc2nc3ccccc3n3cnnc23)cc1	MTT	24 h	> 68 µM
CC(C)[C@@H]1NC(=O)/C(=C/c2cnc[nH]2)NC1=O	SRB		> 15 µM
Cc1ccc(S(=O)(=O)n2cc(/C=N/NC(=O)c3ccccc3Br)c3ccccc32)cc1	MTT	48 h	29.4 µM
Nc1ccn([C@@H]2O[C@H](CO)[C@@H](O)C2(F)F)c(=O)n1	MTT	24 h	7.1 µg/mL
C[C@H]1[C@H](C)CC[C@]2(C)CC[C@]3(C)C(=CC(=O)[C@@H]4[C@@]5(C)CC[C@@H](O)[C@](C)(C(=O)NCc6cn(-c7ccc(Br)cc7)nn6)[C@@H]5CC[C@]43C)[C@H]12	MTT	24 h	72.5 µM
COc1cccc2c1C(=O)c1c(O)c3c(c(O)c1C2=O)C[C@@](O)(C(=O)CO)C[C@@H]3O[C@H]1C[C@H](N)[C@H](O)[C@H](C)O1	MTT	48 h	0.2 µM
CN1CCc2c(c3ccccc3n2Cc2ccc(C(=O)NO)cc2)C1	CCK-8	48 h	24.7 µM
C[C@H]1[C@H](C)CC[C@]2(C)CC[C@]3(C)C(=CC(=O)[C@@H]4[C@@]5(C)CC[C@@H](O)[C@](C)(C(=O)NCc6cn(-c7ccc(Cl)cc7)nn6)[C@@H]5CC[C@]43C)[C@H]12	MTT	24 h	106 µM
C=CC(C)(C)c1[nH]cnc1/C=C1/NC(=O)[C@H](C(C)C)NC1=O	SRB		> 15 µM
